In PMC8992012 (Bioorganic & medicinal chemistry, 2021):

tested on: NF-κB; assay: NF-κB activation using THP1-Blue NF-κB cells; type: cell-based, human; conditions: Homo sapiens, 20 h, read-out: NF-κB SEAP Compound alone % Activation
Procedure, shortened: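 THP1-Blue NF-κB cells carry a stably integrated NF-κB-inducible SEAP. They were plated at 10^5 cells/well in RPMI with 10% FBS, penicillin, streptomycin and Normocin, then treated for 20 h with 5 μM test compound (0.5% DMSO final), alone or with LPS at 10 ng/mL. Supernatant SEAP was read colorimetrically at 630 nm. Signals were two-point normalized: baseline (vehicle or LPS) 100%, reference hit 200%.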

| SMILES | activation at 5 µM |
| --- | --- |
| Cc1ccc(C)c(-c2csc(NC(=O)c3ccc(S(=O)(=O)NC4CCCCC4)cc3)n2)c1 [Compound 54e, 4-(N-cyclohexylsulfamoyl)-N-(4-(2,5-dimethylphenyl)thiazol-2-yl)benzamide] | 100% |

same assay, conditions: compound alone, 5 μM, 20h

| SMILES | NF-κB activity (in words, SAR text to Table 1) |
| --- | --- |
| Cc1ccc(C)c(-c2csc(NC(=O)c3ccc(S(=O)(=O)N4CCN(C(=O)OC(C)(C)C)CC4)cc3)n2)c1 [Compound 54f, tert-butyl 4-((4-((4-(2,5-dimethylphenyl)thiazol-2-yl)carbamoyl)phenyl)sulfonyl)piperazine-1-carboxylate] | inactive |
| Cc1ccc(C)c(-c2csc(NC(=O)c3ccc(S(=O)(=O)N4CCCCC4)cn3)n2)c1 [Compound 42a, N-(4-(2,5-dimethylphenyl)thiazol-2-yl)-5-(piperidin-1-ylsulfonyl)picolinamide] | loss of activity |
| C#CCN(C(=O)c1ccc(S(=O)(=O)N2CCCCC2)cc1)c1nc(-c2cc(C)ccc2C)cs1 [Compound 34d, N-(4-(2,5-dimethylphenyl)thiazol-2-yl)-4-(piperidin-1-ylsulfonyl)-N-(prop-2-yn-1-yl)benzamide] | inactive |
| CCOc1sc(NC(=O)c2ccc(S(=O)(=O)N3CCCCC3)cc2)nc1-c1cc(C)ccc1C [Compound 18l, N-(4-(2,5-dimethylphenyl)-5-ethoxythiazol-2-yl)-4-(piperidin-1-ylsulfonyl)benzamide] | partial activity |
| Cc1ccc2c(c1)-c1nc(NC(=O)c3ccc(S(=O)(=O)N4CCCCC4)cc3)sc1C2 [Compound 12r, N-(5-methyl-8H-indeno[1,2-d]thiazol-2-yl)-4-(piperidin-1-ylsulfonyl)benzamide] | weakly active |
| Cc1ccc(C)c(-c2csc(NC(=O)c3ccc(S(=O)(=O)NC4CCCCC4)cc3)n2)c1 [Compound 54e, 4-(N-cyclohexylsulfamoyl)-N-(4-(2,5-dimethylphenyl)thiazol-2-yl)benzamide] | inactive |
| COc1cc(C(=O)Nc2nc(-c3cc(C)ccc3C)cs2)ccc1S(=O)(=O)N1CCCCC1 [Compound 42g, N-(4-(2,5-dimethylphenyl)thiazol-2-yl)-3-methoxy-4-(piperidin-1-ylsulfonyl)benzamide] | decline in activity |
| CCCC1CCN(S(=O)(=O)c2ccc(C(=O)Nc3nc(-c4cc(C)ccc4Br)cs3)cc2)CC1 [Compound 55, N-(4-(2-bromo-5-methylphenyl)thiazol-2-yl)-4-((4-propylpiperidin-1-yl)sulfonyl)benzamide] | retained NF-κB activity |
| Cc1ccc(C)c(-c2csc(NC(=O)c3ccc(S(=O)(=O)N4CCCCC4)c(N)c3)n2)c1 [Compound 42k, 3-amino-N-(4-(2,5-dimethylphenyl)thiazol-2-yl)-4-(piperidin-1-ylsulfonyl)benzamide] | decline in activity |
| C#Cc1sc(NC(=O)c2ccc(S(=O)(=O)N3CCCCC3)cc2)nc1-c1cc(C)ccc1C [Compound 18o, N-(4-(2,5-dimethylphenyl)-5-ethynylthiazol-2-yl)-4-(piperidin-1-ylsulfonyl)benzamide] | weak activity |
| Cc1cccc(C)c1-c1csc(NC(=O)c2ccc(S(=O)(=O)N3CCCCC3)cc2)n1 [Compound 12p, N-(4-(2,6-dimethylphenyl)thiazol-2-yl)-4-(piperidin-1-ylsulfonyl)benzamide] | retained activity |
| Cc1ccc(C)c(-c2csc(NCc3ccc(S(=O)(=O)N4CCCCC4)cc3)n2)c1 [Compound 34a, 4-(2,5-dimethylphenyl)-N-(4-(piperidin-1-ylsulfonyl)benzyl)thiazol-2-amine] | inactive |

same assay, conditions: in presence of LPS, compared to compound 1

| SMILES | NF-κB induction in the presence of LPS (in words, Fig. 6) |
| --- | --- |
| C#CC1CCN(S(=O)(=O)c2ccc(C(=O)Nc3nc(-c4cc(N=[N+]=[N-])ccc4C)cs3)cc2)CC1 [Compound 69, N-(4-(5-azido-2-methylphenyl)thiazol-2-yl)-4-((4-ethynylpiperidin-1-yl)sulfonyl)benzamide] | perfect overlapping dose-response curve |
